# PMC8158046 (Oncoimmunology, 2021)
# Positions of bridges follow the written chain, without caps; N, C: chain ends. Chains are numbered I, II in the order given. No end group written: not given here.
# Key:
# CD45 receptor [1] = target: T1, CD45 receptor (Homo sapiens, UniProt P08575); type: cell-based; conditions: CD45 blocked with monoclonal antibody and blocking peptide, n = 5
# T1 sequence (P08575 195-577 limits assumed): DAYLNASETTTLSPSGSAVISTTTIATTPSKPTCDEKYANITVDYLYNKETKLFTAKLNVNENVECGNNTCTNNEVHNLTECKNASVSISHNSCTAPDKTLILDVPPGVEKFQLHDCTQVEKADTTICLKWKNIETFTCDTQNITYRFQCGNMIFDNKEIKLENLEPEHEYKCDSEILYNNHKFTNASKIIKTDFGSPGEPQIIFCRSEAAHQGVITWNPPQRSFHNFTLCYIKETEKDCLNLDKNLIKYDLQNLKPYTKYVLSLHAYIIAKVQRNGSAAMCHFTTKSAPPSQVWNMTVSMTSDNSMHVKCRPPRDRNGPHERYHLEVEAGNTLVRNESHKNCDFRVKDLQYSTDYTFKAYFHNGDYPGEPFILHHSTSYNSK
# MDA-MB-231 cells = experiment: Tumor cell density by inverted microscope, MDA-MB-231; type: cell-based, human; conditions: 10 μg/ml; for effect on MDA-MB-231 tumor cells in the absence of PBMCs: monolayer without PBMC, microscope
# Outline: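 Tumor cells (MDA-MB-231 or MDA-MB-468, 4x10^5/2 ml) were plated overnight, then cultured with or without donor PBMCs (2x10^6/ml). Test compound or scrambled peptide was added at 10 µg/ml at 37°C, 5% CO2. Wells were washed once with PBS and cell density was documented by inverted light microscopy.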
# [2] = tested on: MCF-10A normal breast cells; experiment: MCF-10A cell killing by FACS; type: cell-based, human; conditions: for spontaneous cell apoptosis (killing) of MCF-10A cells: 10 μg/ml, 4–6 days, PBMC+MCF-10A, N = 3, mean ± SD
# Outline: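 MCF-10A cells were co-cultured with donor PBMCs (2x10^6/ml) plus test compound or scrambled peptide at 37°C, 5% CO2. Adherent cells were then detached. Anti-CD45 staining was used to exclude leukocytes, and apoptosis in the gated CD45-negative cells was measured by Annexin V/PI flow cytometry.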
# CD45 receptor [3] = target: T1, CD45 receptor; experiment: FACS analysis of C24D binding to PBMC sub-populations
# CD45 signaling pathway [4] = experiment: Protein phosphorylation by western blot in fresh PBMCs from TNBC patients; type: cell-based, human; conditions: fresh PBMCs from 5 TNBC patients, C24D 5 to 60 minutes, mean ± SD
# Outline: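 PBMCs were lysed in buffer containing phosphatase inhibitors (NaF, Na3VO4, β-glycerophosphate), freeze-thawed once and cleared at 14,000 rpm. Lysates were run on 10% SDS-PAGE and blotted for phospho-Lck Y505, phospho-Lck Y394, phospho-VAV-1 Y174 and phospho-ZAP70 Y493, with GAPDH as loading control. Bands were quantified by infrared imaging, normalized to control, and reported as mean ± SD.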
# [5] = Stability in human whole blood; type: in vitro ADME
# CD45 signaling pathway [6] = experiment: CD45 signal transduction by intracellular FACS, PBMC/MDA-MB-231 co-cultures; type: cell-based, human; conditions: PBMCs co-cultured with MDA-MB-231 for 24hs, C24D for 15 minutes
# Outline: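 PBMCs (2x10^6/ml, RPMI with 5% AB serum) were co-cultured for 24 h at 37°C, 5% CO2 with MDA-MB-231 cells pre-plated overnight (4x10^5/2 ml). Test compound was then added for 15 minutes. Phosphorylation was read by FACS in live PBMCs and normalized to the scrambled-peptide control.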
# MDA-MB-231 xenograft = experiment: MDA-MB-231 tumor xenograft in nude mice given human PBMCs; type: in vivo, BALB/C nude mice; conditions: for increase in human IFN-γ secretion in serum versus S-C24D group: 13 days after PBMC administration, p <0.05
# Outline: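 Female BALB/c nude mice (5–6 weeks) received 4x10^6 MDA-MB-231 cells s.c. in the right flank. At ~100 mm3 (day 6) they were randomized. Human PBMCs from 2 female donors were pre-incubated 5 min with test compound, scrambled peptide or PBS, then given IV. Treatment (60 or 300 µg/mouse in 200 µl PBS) followed IV twice weekly for 2 weeks. At 13 days, serum human IFNγ was measured. Paraffin tumor sections (pH 6 retrieval) were immunostained for CD45, activated CD56, CD8 and cleaved caspase-3, and 5 fields/slide on 5 slides were quantified.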
# CD45 signaling pathway [7] = type: cell-based, human; conditions: incubated with C24D for 5 to 24 hours, 5 separate experiments
# [8] = tested on: PBMCs from healthy female donors co-cultured with MDA-MB-231; experiment: FACS of activated PBMC sub-populations in co-cultures with MDA-MB-231; type: cell-based, human
# Outline: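 Lymphocytes were recovered from tumor/PBMC co-cultures; samples with >98% CD45+ cells were used. Cells (0.5x10^6/50 µl PBS) were stained for CD4, CD8, CD56, NKG2D, CD14, CD69, CD57 and CD137. Gated live cells were analysed by flow cytometry; mean ± SD reported, ANOVA with Tukey-Kramer.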
# [9] = tested on: PBMCs co-cultured with MCF-10A; experiment: Cytokine secretion in co-cultures of MCF-10A normal breast cells and PBMCs; type: cell-based, human; conditions: MCF-10A/PBMC co-culture after C24D, n = 3
# Outline: (§1)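 Target cells (MDA-MB-231, MDA-MB-468 or DMEM/10% FCS-grown MCF-10A; 4x10^5/2 ml) were plated overnight. PBMCs (2x10^6/ml, RPMI with 5% AB serum) were added, with test compound added at once (0.1–60 µg/ml) and scrambled peptide as control, at 37°C, 5% CO2. Supernatants were cleared (1200 rpm, 10 min) and stored at −80°C. IFNγ, TNFα, IL-2 and IL-1β were measured by ELISA.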
# [10] = tested on: PBMCs co-cultured with MDA-MB-231; experiment: Cytokine secretion by ELISA in supernatants of PBMC/MDA-MB-231 co-cultures; type: cell-based, human
# Outline: as §1
# CD45 signaling pathway [11] = experiment: CD45 signal transduction by western blot, PBMC/MDA-MB-231 co-cultures; type: cell-based, human; conditions: 10 µg/ml, n = 9, p <0.27
# CD45 receptor [12] = target: T2, CD45 receptor (Homo sapiens, UniProt P08575); type: in vitro ADME; conditions: 1.5 μM C24D, 3 hours after adding, ELISA read-out
# T2 sequence (P08575 26-1306): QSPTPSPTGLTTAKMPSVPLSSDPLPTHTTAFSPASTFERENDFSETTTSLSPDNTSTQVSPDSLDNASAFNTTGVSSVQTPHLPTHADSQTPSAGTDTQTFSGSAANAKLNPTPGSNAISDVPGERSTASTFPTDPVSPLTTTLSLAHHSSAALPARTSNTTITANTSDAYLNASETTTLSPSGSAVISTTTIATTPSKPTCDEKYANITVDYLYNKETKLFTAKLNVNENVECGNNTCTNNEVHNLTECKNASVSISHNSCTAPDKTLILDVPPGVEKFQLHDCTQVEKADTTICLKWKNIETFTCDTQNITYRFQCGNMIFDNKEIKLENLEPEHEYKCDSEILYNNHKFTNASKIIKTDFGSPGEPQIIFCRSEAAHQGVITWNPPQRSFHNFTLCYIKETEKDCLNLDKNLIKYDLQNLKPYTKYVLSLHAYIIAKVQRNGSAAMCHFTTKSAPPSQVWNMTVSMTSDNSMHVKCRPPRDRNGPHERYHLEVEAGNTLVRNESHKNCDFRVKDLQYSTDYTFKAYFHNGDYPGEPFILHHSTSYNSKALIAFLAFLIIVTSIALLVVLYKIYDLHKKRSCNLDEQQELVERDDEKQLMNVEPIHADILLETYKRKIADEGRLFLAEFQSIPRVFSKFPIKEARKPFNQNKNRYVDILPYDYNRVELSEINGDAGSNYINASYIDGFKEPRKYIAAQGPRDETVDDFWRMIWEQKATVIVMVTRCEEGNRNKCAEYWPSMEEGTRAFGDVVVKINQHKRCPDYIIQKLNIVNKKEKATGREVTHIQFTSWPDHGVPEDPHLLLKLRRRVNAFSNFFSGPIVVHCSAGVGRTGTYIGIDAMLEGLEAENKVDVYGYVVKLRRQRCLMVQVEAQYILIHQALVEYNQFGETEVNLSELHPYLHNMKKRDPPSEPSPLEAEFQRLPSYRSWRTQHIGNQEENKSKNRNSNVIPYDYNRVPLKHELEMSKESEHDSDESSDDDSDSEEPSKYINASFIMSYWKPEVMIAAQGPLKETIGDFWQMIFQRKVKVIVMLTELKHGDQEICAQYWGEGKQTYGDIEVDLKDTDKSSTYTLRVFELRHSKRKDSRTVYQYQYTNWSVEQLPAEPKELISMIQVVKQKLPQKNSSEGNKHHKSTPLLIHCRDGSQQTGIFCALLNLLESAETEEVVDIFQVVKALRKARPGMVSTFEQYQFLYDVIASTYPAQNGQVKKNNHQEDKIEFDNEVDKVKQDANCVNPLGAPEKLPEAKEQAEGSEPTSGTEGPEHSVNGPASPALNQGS
# [13] = 10 μg/ml C24D added to co-cultures
# [14] = 10 μg/ml C24D, PBMCs from 11 healthy female donors, mean ± SD
substance,measurement,setting,value
"CG-PPRIHPLKRISRTRLPRLHRPFHIS [S-C24D, reference compound]",IFN-γ in supernatants of co-cultures with blocked CD45 receptor,CD45 receptor [1],108 ± 20 pg/mL
same,effect on MDA-MB-231 tumor cells in the absence of PBMCs,MDA-MB-231 cells,no effect
same,spontaneous cell apoptosis (killing) of MCF-10A cells,[2],7.25 ± 2.34%
I: CGHHLLRPRRRKRPHSIPTPILIFRSP / II: CGHHLLRPRRRKRPHSIPTPILIFRSP (disulfide I:1-II:1) [C24D],percentage of C24D binding to CD16 after exposure to tumor cells,CD45 receptor [3],not affected
same,leukocyte sub-populations that bound C24D,"CD45 receptor [3]; PBMCs from healthy female donors, C24D conjugated to Alexa-488 dye","all 9 of the tested T, NK and monocyte sub-populations bound C24D"
same,percentage of CD45+ gated PBMCs that bind C24D (double staining),CD45 receptor [3]; anti CD45 monoclonal antibody (CD45-APC) and C24D-Alexa-488 conjugated peptide,100%
same,effect of C24D treatment on C24D binding to CD8 and NKG2D sub-populations exposed to MDA-MB-231,CD45 receptor [3]; p <0.05,reversed the decrease
same,"phosphorylation of Lck Y394 after addition of C24D, normalized to control",CD45 signaling pathway [4],117.4 ± 36.2%
same,"phosphorylation of Lck Y505 after addition of C24D, normalized to control",CD45 signaling pathway [4],79.2 ± 3.6%
same,"phosphorylation of VAV-1 after addition of C24D, normalized to control",CD45 signaling pathway [4],88.4 ± 26.9%
same,"phosphorylation of ZAP70 Y493 after addition of C24D, normalized to control",CD45 signaling pathway [4],116.4 ± 10.4%
same,half-life,[5],2.75 h
same,phosphorylation of Y394 in Lck,CD45 signaling pathway [6]; n = 3,increase
same,increase of the phosphorylation of VAV-1 versus control,"CD45 signaling pathway [6]; n = 3, mean ± SD",36.2 ± 4.0%
same,increase of the phosphorylation of Y493 in ZAP70 versus control,"CD45 signaling pathway [6]; n = 3, mean ± SD",50.13 ± 10.2%
same,tumor cell apoptosis (Cleaved Caspase-3 immunofluorescence),MDA-MB-231 xenograft; 60 μg (p <0.0013) and 300 μg (p <0.049) per mouse,significant increase
same,increase in human IFN-γ secretion in serum versus S-C24D group,MDA-MB-231 xenograft; 60 μg per mouse,68%
same,increase in human IFN-γ secretion in serum versus S-C24D group,MDA-MB-231 xenograft; 300 μg per mouse,82%
same,infiltration of human CD45+ cells in the tumor (immunofluorescence),"MDA-MB-231 xenograft; 60 and 300 μg doses vs S-C24D, p <0.015 and p <0.023",significantly induced
same,tumor-infiltrating NK (activated CD56+) cells (immunofluorescence),"MDA-MB-231 xenograft; 60 or 300 μg per mouse, p <0.011 and p <0.042",significant increase
same,tumor-infiltrating human CD8 T cells (immunofluorescence),"MDA-MB-231 xenograft; 60 or 300 μg per mouse, p <0.07 and p <0.1",non-significant
same,IFN-γ in supernatants of co-cultures with blocked CD45 receptor,CD45 receptor [1],107 ± 27 pg/mL
same,"Lck, ZAP70 and VAV-1 activation in fresh PBMCs from healthy donors in the absence of tumors",CD45 signaling pathway [7],no effect
same,CD57 expression,[8]; [13],not influenced
same,percentage of NKG2D+ and CD45RO+ cells,[8]; [13],not influenced
same,percentage of CD4+/CD69+ cells,[8]; [14],4.1 ± 1.58%
same,percentage of CD8+/CD69+ cells,[8]; [14],33.23%
same,TNF-α concentration,[9],5.6 ± 0.2 pg/mL
same,tumor apoptosis seen by microscope in PBMC/MDA-MB-231 co-cultures,MDA-MB-231 cells; PBMCs from healthy donors,massive tumor apoptosis
same,effect on MDA-MB-231 tumor cells in the absence of PBMCs,MDA-MB-231 cells,no effect
same,increase in secretion of IL-2,"[10]; C24D 4–6 days, MDA-MB-231/PBMC co-cultures, n = 7, p < 0.0007",92.2%
same,increase in secretion of TNF-α,"[10]; C24D 4–6 days, MDA-MB-231/PBMC co-cultures, n = 7, p < 0.04",98%
same,increase in secretion of IFN-γ,"[10]; C24D 4–6 days, MDA-MB-231/PBMC co-cultures, n = 8, p <0.03",90%
same,"cytokine secretion (IFNγ, IL-2, TNFα, IL-1β) in PBMCs alone","[10]; C24D added to PBMCs alone, no tumor cells",No effect
same,secretion of IL-1β by monocytes,[10]; C24D added to co-cultures,non-significant effect
same,phosphorylation of Lck Y394,CD45 signaling pathway [11],"increased, but not significant statistically"
same,spontaneous cell apoptosis (killing) of MCF-10A cells,[2],6.47 ± 0.94%
same,killing in MCF-10A and PBMCs co-cultures,[2]; treatment with C24D,failed to induce killing
same,decrease of binding to CD45 in the presence of human plasma,CD45 receptor [12],20%
